The record followed here is publication PMC11190929 (ACS Omega, 2024).

Data set [1] concerns the target T1, MARK4 (Homo sapiens, UniProt Q96L34).
T1 sequence (Q96L34 59-368): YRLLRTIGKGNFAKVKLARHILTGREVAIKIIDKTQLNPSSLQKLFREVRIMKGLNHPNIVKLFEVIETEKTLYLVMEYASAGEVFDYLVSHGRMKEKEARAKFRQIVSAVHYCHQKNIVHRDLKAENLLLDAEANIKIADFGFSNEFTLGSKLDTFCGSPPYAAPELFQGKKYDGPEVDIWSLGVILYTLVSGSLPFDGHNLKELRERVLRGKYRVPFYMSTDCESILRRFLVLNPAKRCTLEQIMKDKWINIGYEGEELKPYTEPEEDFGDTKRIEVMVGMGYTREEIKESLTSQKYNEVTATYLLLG
In words: Fluorescence binding studies. The note with it: for KSV: Stern-Volmer. Summed up:
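Intrinsic fluorescence of recombinant MARK4 (4 μM) titrated with test compound at 0–15 μM. Excitation 280 nm, emission 300–400 nm, slit 10 nm, medium response. Quenching data fitted to the Stern–Volmer and modified Stern–Volmer equations to give binding constant Ka and number of binding sites n.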

Data set [2] deals with T1, MARK4. Kind of data set: ATPase enzyme inhibition assay. The format is biochemical. The note with it: for ATPase activity of MARK4: in the presence of compound. Summed up:
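MARK4 (residues 59–368), expressed in E. coli M15 and purified, at 6 μM with 20 μM ATP in 20 mM Tris pH 8.0. Incubated with test compound (0–120 μM) at 25 °C for 10–15 min. Phosphate detected with Biomol Green malachite-green reagent, absorbance 620 nm. IC50 computed with an online calculator.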

Data set [3] has as its system SNU-475 cells. Kind of data set: Transwell cell migration assay, SNU-475. The data set is classed as cell-based, human. The note with it: SNU-475, 1/2 IC50, 24 h, vs vehicle control. Summed up:
(§1)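 Serum-starved cells treated with test compound or vehicle for 24 h, then 50 × 10^3 cells/well placed in serum-free medium in the upper Boyden chamber (8.0 μm PET membrane). Lower chamber held complete medium with 10% FBS. Next day, non-migrated cells were swabbed off. Migrated cells were methanol-fixed, stained with 0.4% crystal violet in 25% methanol, and counted in 4–5 random fields.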

The subject of a further data set is HEK293 cells. In words: Cytotoxicity on noncancerous HEK293 cells. The note with it: up to 200 μM. The format is cell-based, human. Summed up: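 HEK293 cells in RPMI 1640 medium, seeded at 2000–3000 cells/well and allowed to grow overnight. Exposed to test compound over 0–200 μM for 48–72 h. Resazurin-based PrestoBlue HS reagent applied about 45 min, fluorescence measured at excitation 560/emission 590 nm. Viability expressed as percent of vehicle control across doses.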

Data set [4] deals with tau phosphorylation in SH-SY5Y cells. Kind of data set: Tau-phosphorylation assay. The format is cell-based, human. As to conditions: compound at its enzyme IC50 concentration, 24 h. An outline of the steps:
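SH-SY5Y neuroblastoma cells kept in 1:1 Eagle's MEM/F12 and plated in six-well plates, then incubated with test compound for 24 h. Cells were trypsinized, fixed and rinsed, then labelled with an anti-phospho-tau primary and an Alexa-647 conjugated secondary antibody. After washing and resuspension in FACS buffer, cells were analysed by flow cytometry.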

Data set [5] deals with C3A cells. In words: Annexin-V/PI staining. The format is cell-based, human. Summed up: (§2)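 Cells were exposed to test compound or vehicle for 72 h, then trypsinized and washed 2–3 times in sterile PBS. They were stained with PI and Cy5-labelled annexin-V and analysed by flow cytometry. Positive cells were quantified from n = 3 biological replicates, with a t test against vehicle.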

In data set [6] the test system is SNU-475 cells. In words: Cell viability. The data set is classed as cell-based. The note with it: Homo sapiens, SNU-475, 72 h, read-out: IC50 (cell viability). An outline of the steps:
(§3)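 Cells grown in Eagle's MEM with 10% FBS and 1% penicillin/streptomycin, seeded at 2000–3000 cells/well and left overnight. Treated with test compound 0–200 μM for 48–72 h. PrestoBlue HS (resazurin) added for about 45 min, fluorescence read at 560/590 nm. Percent viability relative to vehicle control plotted against dose.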

The test system of data set [7] is C3A cells. In words: Transwell cell migration assay, C3A. The format is cell-based, human. The note with it: 1/2 IC50, 24 h, vs vehicle control. An outline of the steps: as §1
In data set [8] the test system is SNU-475 cells. Kind of data set: Annexin-V/PI staining. The format is cell-based, human. The note with it: SNU-475, annexin-V/PI. Summed up: as §2
Data set [9] concerns C3A cells. Kind of data set: Cell viability. The format is cell-based. The note with it: Homo sapiens, 72 h, read-out: IC50 (cell viability). Summed up: as §3
[10] abbreviates: fluorescence quenching, modified Stern-Volmer.

Usually Kd stands for the equilibrium constant for the complex coming apart. Low readings indicate higher affinity, high ones lower affinity. Take `COc1cc(C(=O)N/N=C2\C(=O)Nc3ccccc32)ccc1O` [VI-1, (Z)-4-Hydroxy-3-methoxy-N′-(2-oxoindolin-3-ylidene)benzohydrazide]: the Kd on MARK4 [1] was 0.179 µM. Besides, the KSV at MARK4 [1] (fluorescence quenching) was 3.9 × 10^5 M^–1. In addition, on MARK4 [1] (setting [10]), the “n (number of binding sites)” value came to 1.241.
On to `COc1cc(C(=O)N/N=C2\C(=O)Nc3ccc(C)cc32)ccc1O` [VI-2, (Z)-4-Hydroxy-3-methoxy-N′-(5-methyl-2-oxoindolin-3-ylidene)benzohydrazide], for which the “ATPase activity of MARK4” value at MARK4 [2] is recorded as “decreased considerably”. The same compound had a dissociation constant (Kd) at MARK4 [1] of 0.725 µM. Moreover, the KSV on MARK4 [1] (fluorescence quenching) is listed as 3.7 × 10^5 M^–1. Besides, at MARK4 [1] (setting [10]), the “n (number of binding sites)” value turned out to be 1.145.
The matching figures for `COc1ccc2c(c1)/C(=N/NC(=O)c1ccc(O)c(OC)c1)C(=O)N2` [VI-3, (Z)-4-Hydroxy-3-methoxy-N′-(5-methoxy-2-oxoindolin-3-ylidene)benzohydrazide]: “decreased considerably”, 0.0444 µM, 3.8 × 10^5 M^–1 and 1.367.
As to `COc1cc(C(=O)N/N=C2\C(=O)Nc3cc(Cl)ccc32)ccc1O` [VI-4, (Z)-N′-(6-Chloro-2-oxoindolin-3-ylidene)-4-hydroxy-3-methoxybenzohydrazide], the Kd on MARK4 [1] is 1.12 µM. The KSV on MARK4 [1] (fluorescence quenching) is listed as 1.8 × 10^5 M^–1. Moreover, the “n (number of binding sites)” value at MARK4 [1] (setting [10]) amounted to 1.141.
Consider `COc1cc(C(=O)N/N=C2\C(=O)Nc3c(C)cc(C)cc32)ccc1O` [VI-5, (Z)-N′-(5,7-Dimethyl-2-oxoindolin-3-ylidene)-4-hydroxy-3-methoxybenzohydrazide], for which the “ATPase activity of MARK4” value on MARK4 [2] is “decreased considerably”. Also, at MARK4 [1], the equilibrium dissociation constant (Kd) was 40 µM. For the same compound, the KSV on MARK4 [1] (fluorescence quenching) is 1.0 × 10^5 M^–1. The “n (number of binding sites)” value on MARK4 [1] (setting [10]) worked out at 0.8404.
As to `COc1cc(C(=O)N/N=C2\C(=O)Nc3ccc(Cl)cc32)ccc1O` [VI-6, (Z)-N′-(5-Chloro-2-oxoindolin-3-ylidene)-4-hydroxy-3-methoxybenzohydrazide], binding on MARK4 [1] was put at a Kd of 1.57 µM. The KSV on MARK4 [1] (fluorescence quenching) is 1.4 × 10^5 M^–1. Moreover, the “n (number of binding sites)” value at MARK4 [1] (setting [10]) was 1.135.
The matching figures for `COc1cc(C(=O)N/N=C2\C(=O)Nc3ccc(Br)cc32)ccc1O` [VI-7, (Z)-N′-(5-Bromo-2-oxoindolin-3-ylidene)-4-hydroxy-3-methoxybenzohydrazide]: 3.01 µM, 1.7 × 10^5 M^–1 and 1.067.
`COc1cc(C(=O)N/N=C2\C(=O)Nc3c2cccc3[N+](=O)[O-])ccc1O` [VI-8, (Z)-4-Hydroxy-3-methoxy-N′-(7-nitro-2-oxoindolin-3-ylidene)benzohydrazide] gave a Kd at MARK4 [1] of 76.3 µM. Also, at MARK4 [1] (fluorescence quenching), the KSV was 0.6 × 10^5 M^–1. At MARK4 [1] (setting [10]), the “n (number of binding sites)” value is 0.8606.
For orientation: IC50 means the concentration that inhibits the measured activity by half. Consider `COc1cc(C(=O)N/N=C2\C(=O)Nc3c(Cl)cccc32)ccc1O` [VI-9, (Z)-N′-(7-Chloro-2-oxoindolin-3-ylidene)-4-hydroxy-3-methoxybenzohydrazide], for which the Cell migration result with SNU-475 cells [3] and in the data set with C3A cells [7] was “significantly decreased the migration” throughout. In addition, the “Cytotoxicity on noncancerous HEK293 cells” value with HEK293 cells was “did not exhibit cytotoxicity”. Besides, the Tau phosphorylation entry in [4] is recorded as “decreased the tau phosphorylation”. Also, the Apoptosis induction entry with C3A cells [5] and with SNU-475 cells [8] was “strongly promote early apoptosis” each time. In addition, the half-inhibitory concentration (IC50) is 4.35 µM in the data set with SNU-475 cells [6], 7.16 µM at MARK4 [2] and 6.96 µM with C3A cells [9]. Also, on MARK4 [2], the “ATPase activity of MARK4” value was “decreased considerably”. Further, the Kd at MARK4 [1] was 6.76 µM. For the same compound, on MARK4 [1] (fluorescence quenching), the KSV is 1.0 × 10^5 M^–1. In addition, the “n (number of binding sites)” value on MARK4 [1] (setting [10]) is recorded as 1.047.
At MARK4 [1], `COc1cc(C(=O)N/N=C2\C(=O)Nc3cc(Cl)c(F)cc32)ccc1O` [VI-10, (Z)-N′-(6-Chloro-5-fluoro-2-oxoindolin-3-ylidene)-4-hydroxy-3-methoxybenzohydrazide] gave a Kd of 12.7 µM. In addition, at MARK4 [1] (fluorescence quenching), the KSV is reported as 0.8 × 10^5 M^–1. For the same compound, on MARK4 [1] (setting [10]), the “n (number of binding sites)” value was determined as 1.006.
The compound `COc1ccc2c(c1)NC(=O)/C2=N\NC(=O)c1ccc(O)c(OC)c1` [VI-13, (Z)-4-Hydroxy-3-methoxy-N′-(6-methoxy-2-oxoindolin-3-ylidene)benzohydrazide] had a Kd at MARK4 [1] of 0.0375 µM. The KSV at MARK4 [1] (fluorescence quenching) is given as 0.8 × 10^5 M^–1. Besides, at MARK4 [1] (setting [10]), the “n (number of binding sites)” value was determined as 1.517.
Regarding `COc1cc(C(=O)N/N=C2\C(=O)Nc3cc(F)ccc32)ccc1O` [VI-14, (Z)-N′-(6-Fluoro-2-oxoindolin-3-ylidene)-4-hydroxy-3-methoxybenzohydrazide], binding at MARK4 [1] was characterised by a dissociation constant (Kd) of 0.735 µM. The KSV at MARK4 [1] (fluorescence quenching) is reported as 1.8 × 10^5 M^–1. The “n (number of binding sites)” value at MARK4 [1] (setting [10]) is 1.199.
On to “(Z)-N′-(6-Fluoro-2-oxoindolin-3-ylidene)-4-hydroxy-3-methoxybenzohydrazide [VI-11]”, for which the KSV at MARK4 [1] (fluorescence quenching) is reported as 1.4 × 10^5 M^–1. The “n (number of binding sites)” value at MARK4 [1] (setting [10]) is recorded as 1.015. In addition, the “Ka (binding constant)” value at MARK4 [1] (fluorescence quenching, modified Stern-Volmer, excitation 280 nm) is given as 1.56 × 10^5 M^–1.
